GPR7 antag: blocks human GPR7 receptor signaling | 1.1% of 290,000 active | inhibition, % at 4.4 µM | GPR7-expressing cells, fluorescence antagonist assay | AID 1861 | P48145; in the data active = inhibition above about 16%, passing the limit was not always enough;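 also: cells stimulated with the agonist NPW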
TAAR1 ag: agonists of human TAAR1; Q96RJ0; CHO RD-HGA16 TAAR1, Fluo-8 calcium fluorescence; vehicle wells 0%, saturating PEA agonist 100%; activation, % at 3 µM; 0.99% of 360,000 active; AID 624467;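 active = activation above the mean activation of all test compounds in the run plus 3 SD, cut at about 38% in these data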
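System: CHO-derived RD-HGA16 cells with stable Gα16 and human TAAR1. Times: 17-24 h plating, Fluo-8 75 min 37 °C, 30 min RT. Measured by: calcium-sensitive Fluo-8 signal, excitation 470-495, emission 515-575 nm. Read-out basis: % activation relative to PEA EC100 response. Control set: DMSO and PEA EC100. Repeats: no replicates (n 1).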
zfTRPN1 agonist: activates the zebrafish TRPN1 channel | 0.18% of 220,000 active | AID 1424 | activation, % at 3 µM | HEK293 zebrafish TRPN1-YFP, Fluo-8 calcium fluorescence; 100% = response to 87 µM carbachol;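 active = activation above its plate's cutoff, the mean activation of test wells on that plate plus 3 SD, cut at about 19% in these data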
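Material: zebrafish TRPN1-YFP in HEK293 cells. Doses: one dose of 3 µM, 0.3% DMSO. Incubation: dye 1 h 37 °C plus 30 min RT. Measured by: intracellular calcium fluorescence with Fluo-8.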
LANA-H2A inh: blocks KSHV LANA binding to histone H2A/H2B; Q9QR71; cell-free LANA-H2A/H2B peptide, fluorescence polarization; inhibition, % (concentration not given with the values); 0.6% of 320,000 active; AID 2629; in the data active = inhibition mostly above about 10%, no sharp cut-off; inactive = mostly below about 6.7%
TAAR1 antag: antagonists of human TAAR1. Q96RJ0. CHO RD-HGA16 TAAR1, Fluo-8 calcium fluorescence, antagonist. inhibition, % at 3 µM. 1.5% of 360,000 active. AID 624466;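 active = inhibition above a per-plate cutoff, the mean inhibition of test compounds on that plate plus 3 SD, cut at about 49% in these data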
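test system = CHO RD-HGA16 cells bearing hTAAR1 | replication = singlicate | controls = DMSO-only wells and EC80 β-PEA-stimulated wells | reagent = EC80 β-phenethylamine stimulus | read-out basis = percent inhibition of PEA-evoked calcium signal, max/basal emission ratio | schedule = seeding 17-24 h prior, 75-min 37 °C, 30-min RT dye loading | signal = kinetic Fluo-8 calcium fluorescence measurement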
TRPML3 ag: human mucolipin-3 channel agonism | 0.29% of 220,000 active | activation, % at 3 µM | HEK293 TRPML3-YFP, Fluo-8 calcium fluorescence; 100% = the carbachol control signal | AID 1448;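 active = activation above its plate's cutoff, the mean activation of the plate's test wells plus 3 SD, cut at about 12% in these data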
Target sequence (Q8TDD5 whole entry, looked up): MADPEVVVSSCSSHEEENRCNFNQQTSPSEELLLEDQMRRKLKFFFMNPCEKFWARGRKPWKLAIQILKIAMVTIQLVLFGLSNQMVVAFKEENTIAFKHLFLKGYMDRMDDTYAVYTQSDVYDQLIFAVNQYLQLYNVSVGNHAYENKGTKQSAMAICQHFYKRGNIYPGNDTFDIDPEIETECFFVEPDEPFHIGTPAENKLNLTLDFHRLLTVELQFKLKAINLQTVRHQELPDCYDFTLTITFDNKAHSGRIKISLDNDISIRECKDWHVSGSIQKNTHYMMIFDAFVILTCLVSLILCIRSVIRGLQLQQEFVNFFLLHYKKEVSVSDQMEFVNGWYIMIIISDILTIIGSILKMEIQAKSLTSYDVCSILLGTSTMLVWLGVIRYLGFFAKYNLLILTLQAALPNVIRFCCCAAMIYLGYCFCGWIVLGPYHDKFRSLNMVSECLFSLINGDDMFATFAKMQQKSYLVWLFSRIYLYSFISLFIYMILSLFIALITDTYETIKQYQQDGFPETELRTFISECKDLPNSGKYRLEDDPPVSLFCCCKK
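Test system: HEK293 cells stably carrying human TRPML3-YFP; Doses: single dose, 3 µM final nominal compound, 0.3% DMSO final; Schedule: dye loading 1 h 37 °C then 30 min ambient, 125 s read; Technique: Fluo-8 calcium fluorescence; Benchmarks: high control carbachol 87 µM, low control DMSO.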
nonsel antag count: nonselective antagonism, TAAR1 counter-screen; shares compounds with TAAR1 antag; counterscreen cell line, calcium fluorescence, antagonist mode; inhibition, % at 3 µM; 77% of 2,400 active; in the data active = inhibition above about 22%;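 also: CHO-Ga16 host cells stimulated with ATP at an EC80 level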
TAAR1 antag conf: human TAAR1 antagonism, confirmed; inhibition, % at 3 µM; 40% of 2,400 active; shares compounds with TAAR1 antag; TAAR1-expressing cells, fluorescence antagonist read-out; AID 651785; in the data active = inhibition above about 49%;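 also: CHO-Ga16 host cells challenged with agonist PEA near its EC80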
Ga16 nonsel ag: nonselective Ga16 agonism, counter-screen | shares compounds with TAAR1 antag | Ga16-expressing cells, calcium fluorescence, agonist counterscreen | activation, % at 3 µM | 18% of 2,400 active; in the data active = activation above about 12%
TAAR1 ag counter: TAAR1 agonism, antagonist counter-screen; shares compounds with TAAR1 antag; hTAAR1 cell line, fluorescence activation, agonist mode; activation, % at 3 µM; 2% of 2,400 active; AID 651955; in the data active = activation above about 37%;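 also: CHO cells stably expressing TAAR1 with calcium dye readout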
A number is an active result; . = inactive; / = no result given. A selection: hits, their analogues and other compounds. The true share with any hit is near 3.4%.

SMILES	GPR7 antag	TAAR1 ag	zfTRPN1 agonist	LANA-H2A inh	TAAR1 antag	TRPML3 ag	nonsel antag count	TAAR1 antag conf	Ga16 nonsel ag	TAAR1 ag counter
COc1cc(-c2cc3nc4ccccc4n3c(N)c2C#N)cc(OC)c1OC	.	.	.	.	90	.	34	53	.	.
COc1cc(C(=O)N/N=C/c2ccc(OC(=O)c3cccc(C)c3)c(OC)c2)ccc1O	.	.	/	.	66	/	38	49	.	.
O=C(N/N=C/c1ccccc1F)c1ccccc1OCc1ccccc1	.	.	/	.	51	/	.	.	.	.
CC(=O)c1cccc(NC(=O)CSc2ccc(-c3ccc4c(c3)OCO4)nn2)c1	.	.	.	.	54	.	27	.	.	.
COc1ccc(CCn2c(C)cc(C(=O)CSc3nnnn3-c3ccccc3)c2C)cc1OC	.	.	.	.	50	.	.	.	12	.
CC(C)N(C[C@@H]1CSCCS(=O)(=O)N1)C(C)C	/	.	/	/	.	/	/	/	/	/
COc1ccc(N(C)C(=O)c2ccc(NC(=O)CCS(=O)(=O)c3cccs3)cc2)cc1	.	.	/	.	.	/	/	/	/	/
COc1ccc(-c2csc(C)n2)cc1	.	.	.	.	.	.	/	/	/	/
COC(=O)c1c(NC(=O)C(=O)N2CCOCC2)sc2c1CCCC2	.	.	/	.	.	/	/	/	/	/
O=C(COC(=O)Cc1ccsc1)Nc1ccc(Br)cc1F	/	.	/	.	.	/	/	/	/	/
O=S(=O)(c1cccc(F)c1)N1CCN(c2nc(-c3cccnc3)nc3ccccc23)CC1	/	.	/	.	61	/	24	54	.	.
Fc1ccc2cnc(-c3ccccc3)c(-c3ccc(C(F)(F)F)cc3)c2c1	/	.	/	.	63.2	/	.	.	.	.
O=C(COC(=O)c1cccc(S(=O)(=O)NCc2ccccc2)c1)c1ccc2c(c1)OCCO2	.	.	.	.	63	.	35	49	.	.
CC1Nc2ncnc(N3CCN(c4ccccc4)CC3)c2N(Cc2ccccc2)C1=O (centres undefined)	/	.	/	.	50	/	22	.	.	.
CN(C)CCCN(C(=O)CCc1ccccc1)c1nc2ccc(F)cc2s1	.	.	.	.	.	.	/	/	/	/
CC(Nc1ncnc2ccccc12)c1ccccc1 (centres undefined)	.	.	/	.	.	/	/	/	/	/
O=C(Nc1ccc(N2CCN(C(=O)c3ccco3)CC2)c(Cl)c1)c1cccs1	.	.	.	.	50	.	31	.	.	.
CN(CC(=O)Nc1ccccc1C(F)(F)F)C(=O)CN1C(=O)C2CCCCC2C1=O (centres undefined)	/	.	/	.	.	/	/	/	/	/
c1ccc(N/N=C(\Cc2nc3ccccc3[nH]2)c2ccccc2)cc1	.	.	.	/	.	.	/	/	/	/
CC(NCC(O)COc1ccc2ccccc2c1)c1ccccc1 (centres undefined)	.	.	/	.	.	/	/	/	/	/
O=C(CCn1cccc1)NCc1ccccc1	.	.	.	.	.	.	/	/	/	/
CC1(c2nnc(-c3ccc(Cl)cc3)o2)CC(c2c(Cl)cccc2Cl)=NO1 (centres undefined)	/	.	/	.	56	/	23	.	.	.
O=S1(=O)N[C@@H](Cc2ccccc2)COc2cccc(N3CCN(Cc4ccccc4F)CC3)c21	/	.	/	/	71	/	35	50	.	.
C[C@@H]1ON(C)[C@H]2C[C@H]3c4cc(N5CCN(C)CC5)ccc4CCN3C[C@@H]12	/	.	/	/	.	/	/	/	/	/
CCCC1(C2CCCC2)NC(=O)NC1=O (centres undefined)	/	.	/	/	.	/	/	/	/	/
SMILES	GPR7 antag	TAAR1 ag	zfTRPN1 agonist	LANA-H2A inh	TAAR1 antag	TRPML3 ag	nonsel antag count	TAAR1 antag conf	Ga16 nonsel ag	TAAR1 ag counter
CSc1ncccc1C(=O)OCC(=O)N1CCCC1	/	.	/	.	101.0	/	.	.	.	.
O=[N+]([O-])c1ccc(COc2ccccc2CO)cc1	/	.	/	/	.	/	/	/	/	/
O=CC(=Cc1ccccc1)c1ccccc1	/	.	/	/	.	/	/	/	/	/
COc1ccc(C2=NOC(Cn3nc(C(=O)NCc4cccc(Br)c4)cc3-c3ccccc3)C2)cc1 (centres undefined)	/	.	/	.	57	/	30	.	.	.
CN1CCN(c2ccc(NC(=O)c3cc4ccccc4o3)cc2)CC1	.	.	/	.	.	/	/	/	/	/
O=C(CCC(=O)Nc1ccc(F)cc1)N/N=C/c1ccc(Br)cc1	.	.	/	.	53	/	.	.	.	.
C[C@@H]1CN(c2ccc(N3CCN(C(=O)OC(C)(C)C)C[C@H]3C)cc2C#N)CCN1Cc1ccccc1	/	.	/	/	.	/	/	/	/	/
O=C(Nc1ccc(F)cc1)C1C2CCC3C(CCC21)C3(Cl)Cl (centres undefined)	.	.	.	.	.	.	/	/	/	/
N#Cc1cc(C#N)c(N2CCN(c3cccc(Cl)n3)CC2)nc1N	.	.	.	.	58	.	34	49	19	.
CN(Cc1ccccc1)C(=O)c1ccc(NC(=O)C2CCN(C(=O)OC(C)(C)C)CC2)cc1	/	.	/	.	59.6	/	46.8	.	14.3	.
O=C(C#Cc1ccccc1)Nc1cccc(F)c1	.	.	/	.	.	/	/	/	/	/
CCOC(=O)c1c(C)[nH]c(C)c1S(=O)(=O)NCC(=O)Nc1ccccn1	.	.	/	.	.	/	/	/	/	/
COCCN(CC(=O)Nc1cccc(C)c1C)C(=O)c1cc(-c2ccncc2)nc2ccccc12	/	.	/	.	74	/	31	56	.	.
O=S(=O)(Nc1cccnc1Cl)c1ccc2c(c1)OCCO2	.	.	.	.	.	.	/	/	/	/
COc1ccc(NC(=O)N2CCN(c3nc(-c4cccc(OC)c4)cs3)CC2)cc1	.	.	.	.	64	.	38	59	.	.
CC(/C=N/NC(=O)c1cccnc1)=C\c1ccccc1	.	.	.	.	.	.	/	/	/	/
O=C(NCc1ccc2c(c1)OCO2)C1CCC(CNS(=O)(=O)c2ccc(Cl)cc2)CC1 (centres undefined)	.	.	.	.	49	.	.	.	.	.
Cn1c(=O)c(=O)n(C)c2cc(S(=O)(=O)N3CCN(Cc4ccccc4)CC3)ccc21	.	.	.	.	.	.	/	/	/	/
